Experimental data published in ChEMBL document CHEMBL1123109, “Alkyl esters of 3-adenin-9-yl-2-hydroxypropanoic acid: a new class of broad-spectrum antiviral agents” (1985).
Converted amounts (≈) assume the structure as drawn.

Columns and labels:
Type in all cases: functional
[1] = tested on: Vesicular stomatitis virus; assay: Inhibition of Vesicular stomatitis virus induced cytopathicity in BALB/3T3 cells.; conditions: in Mus musculus
Outline: (§1)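 Vesicular stomatitis virus was inoculated at 100 CCID50 (100× the dose infecting 50% of cells) in each cell type: human embryonic skin-muscle fibroblasts, LR-strain trisomy-21 fibroblasts, HEp-2, CV-1, BS-C-1, Balb/3T3, RK13, human kidney, HeLa and Vero. CPE was read at 1–2 days in every cell type, once complete in untreated infected controls. The MIC is the concentration giving a 50% reduction in cytopathogenicity.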

[2] = tested on: Vesicular stomatitis virus; assay: Inhibition of Vesicular stomatitis virus induced cytopathicity in BS-C-1 cells.; outline: as §1
[3] = tested on: Vesicular stomatitis virus; assay: Inhibition of Vesicular stomatitis virus induced cytopathicity in CV-1 cells.; outline: as §1
[4] = tested on: Vesicular stomatitis virus; assay: Inhibition of Vesicular stomatitis virus induced cytopathicity in E6SM cells.; outline: as §1
HK = assay: Minimum inhibitory concentration which is required to reduce virus-induced cytopathogenicity by 50% against Vesicular stomatitis virus in human kidney,; outline: as §1
[5] = tested on: Vesicular stomatitis virus; assay: Inhibition of Vesicular stomatitis virus induced cytopathicity in HEp-2 cells.; outline: as §1
Coxsackievirus B4 = assay: Inhibition of Coxsackie B4 virus induced cytopathicity in HeLa cells.; conditions: Enterovirus B
[6] = tested on: Vesicular stomatitis virus; assay: Inhibition of Vesicular stomatitis virus induced cytopathicity in HeLa cells.; outline: as §1
HeLa = assay: Cytotoxic concentration against HeLa cells.; conditions: Homo sapiens
Outline: (§2)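 Uninfected cells were incubated with compound for the same duration as the matching antiviral assay. The minimum cytotoxic concentration is the lowest one causing a microscopically detectable change in normal cell morphology.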

PRK = assay: Cytotoxic concentration against PRK cells.; conditions: Oryctolagus cuniculus; outline: as §2
Human alphaherpesvirus 1 = assay: Inhibition of HSV-1 induced cytopathicity in PRK cells.
Vaccinia virus = assay: Inhibition of Vaccinia virus induced cytopathicity in PRK cells.; conditions: Orthopoxvirus vaccinia
[7] = tested on: Vesicular stomatitis virus; assay: Inhibition of Vesicular stomatitis virus induced cytopathicity in PRK cells.
Oryctolagus cuniculus [8] = species on record: Oryctolagus cuniculus; assay: Inhibitory effects on DNA, RNA, and Protein synthesis in rabbit kidney cells was evaluated for incorporation of [4,5-3H]leucine; conditions: read-out: ID50 (the source's name)
Oryctolagus cuniculus [9] = species on record: Oryctolagus cuniculus; assay: Inhibitory effects on DNA, RNA, and Protein synthesis in rabbit kidney cells was evaluated for incorporation of [5-3H]-Urd; conditions: read-out: ID50 (the source's name)
[10] = tested on: Vesicular stomatitis virus; assay: Inhibition of Vesicular stomatitis virus induced cytopathicity in RK13 cells.; outline: as §1
[11] = tested on: Vesicular stomatitis virus; assay: Inhibition of Vesicular stomatitis virus induced cytopathicity in T-21 cells.; outline: as §1
Vero = assay: Cytotoxic concentration against Vero cells.; conditions: Chlorocebus sabaeus; outline: as §2
Sindbis virus = assay: Inhibition of Sindbis virus induced cytopathicity in vero cells.
[12] = tested on: Vesicular stomatitis virus; assay: Inhibition of Vesicular stomatitis virus induced cytopathicity in Vero cells.; outline: as §1
Measles morbillivirus = assay: Inhibition of Measles virus induced cytopathicity in vero cells.
Human respirovirus 3 = assay: Inhibition of parainfluenza virus-3 induced cytopathicity in vero cells.
[13] = tested on: Mammalian orthoreovirus 1; assay: Inhibition of Reo virus-1 induced cytopathicity in vero cells.
Poliovirus 1 = assay: Inhibition of polio virus 1 induced cytopathicity in HeLa cells.; conditions: Enterovirus C
Oryctolagus cuniculus [14] = species on record: Oryctolagus cuniculus; assay: Inhibitory effects on DNA, RNA, and Protein synthesis in rabbit kidney cells was evaluated for incorporation of [methyl-3H]dThd]; conditions: read-out: ID50 (the source's name)

| Structure (SMILES) | MIC [1] | MIC [2] | MIC [3] | MIC [4] | MIC (HK) | MIC [5] | MIC (Coxsackievirus B4) | MIC [6] | MCC (HeLa) | MCC (PRK) | MIC (Human alphaherpesvirus 1) | MIC (Vaccinia virus) | MIC [7] | MIC [10] | MIC [11] | MCC (Vero) | MIC (Sindbis virus) | MIC [12] | MIC (Measles morbillivirus) | MIC (Human respirovirus 3) | further results |
| --- | --- | --- | --- | --- | --- | --- | --- | --- | --- | --- | --- | --- | --- | --- | --- | --- | --- | --- | --- | --- | --- |
| Nc1ncnc2c1ncn2CC(O)C(=O)OCCO (stereo not drawn) | > 400 mg/L | > 400 mg/L | > 400 mg/L | 70 mg/L (≈ 262 µM) | 200 mg/L (≈ 748 µM) | 3 mg/L (≈ 11.2 µM) | > 400 mg/L | 70 mg/L (≈ 262 µM) | > 400 µg/mL | > 400 µg/mL | > 400 mg/L | 70 mg/L (≈ 262 µM) | 30 mg/L (≈ 112 µM) | 100 mg/L (≈ 374 µM) | 30 mg/L (≈ 112 µM) | > 400 µg/mL | > 400 mg/L | 150 mg/L (≈ 561 µM) | 30 mg/L (≈ 112 µM) | > 200 mg/L | IC50 (Oryctolagus cuniculus [8]): > 400 mg/L; IC50 (Oryctolagus cuniculus [9]): > 400 mg/L; MIC [13]: > 200 mg/L; MIC (Poliovirus 1): > 400 mg/L; IC50 (Oryctolagus cuniculus [14]): > 314 mg/L |
| CC(C)OC(=O)C(O)Cn1cnc2c(N)ncnc21 (stereo not drawn) | > 400 mg/L | > 400 mg/L | > 400 mg/L | 3 mg/L (≈ 11.3 µM) | 300 mg/L (≈ 1130 µM) | 7 mg/L (≈ 26.4 µM) | > 400 mg/L | 30 mg/L (≈ 113 µM) | > 400 µg/mL | > 400 µg/mL | > 400 mg/L | 3 mg/L (≈ 11.3 µM) | 3 mg/L (≈ 11.3 µM) | 1 mg/L (≈ 3.77 µM) | 1 mg/L (≈ 3.77 µM) | > 400 µg/mL | > 400 mg/L | 200 mg/L (≈ 754 µM) | 150 mg/L (≈ 565 µM) | 70 mg/L (≈ 264 µM) | MIC [13]: 40 mg/L (≈ 151 µM); MIC (Poliovirus 1): > 400 mg/L |
| CC(C)(C)OC(=O)C(O)Cn1cnc2c(N)ncnc21 (stereo not drawn) | > 400 mg/L | > 400 mg/L | > 400 mg/L | 150 mg/L (≈ 537 µM) | > 400 mg/L | 40 mg/L (≈ 143 µM) | > 400 mg/L | 150 mg/L (≈ 537 µM) | > 400 µg/mL | > 400 µg/mL | > 400 mg/L | 150 mg/L (≈ 537 µM) | 150 mg/L (≈ 537 µM) | 30 mg/L (≈ 107 µM) | 15 mg/L (≈ 53.7 µM) | > 400 µg/mL | > 400 mg/L | > 400 mg/L | 150 mg/L (≈ 537 µM) | 150 mg/L (≈ 537 µM) | MIC [13]: 150 mg/L (≈ 537 µM); MIC (Poliovirus 1): > 400 mg/L |
| Nc1ncnc2c1ncn2CC(O)C(=O)OCc1ccco1 (stereo not drawn) | > 40 mg/L | > 40 mg/L | > 40 mg/L | 40 mg/L (≈ 132 µM) | > 40 mg/L | 4 mg/L (≈ 13.2 µM) | > 40 mg/L | 7 mg/L (≈ 23.1 µM) | 40 µg/mL | 40 µg/mL | > 40 mg/L | 10 mg/L (≈ 33 µM) | 15 mg/L (≈ 49.5 µM) | > 40 mg/L | 7 mg/L (≈ 23.1 µM) | 40 µg/mL | > 40 mg/L | > 40 mg/L | > 40 mg/L | 15 mg/L (≈ 49.5 µM) | MIC [13]: 30 mg/L (≈ 98.9 µM); MIC (Poliovirus 1): > 40 mg/L |
| CC(C)CCOC(=O)C(O)Cn1cnc2c(N)ncnc21 (stereo not drawn) | 200 mg/L (≈ 682 µM) | 70 mg/L (≈ 239 µM) | 200 mg/L (≈ 682 µM) | 2 mg/L (≈ 6.82 µM) | 10 mg/L (≈ 34.1 µM) | 1 mg/L (≈ 3.41 µM) | > 400 mg/L | 3 mg/L (≈ 10.2 µM) | 400 µg/mL | 400 µg/mL | > 400 mg/L | 10 mg/L (≈ 34.1 µM) | 3 mg/L (≈ 10.2 µM) | 100 mg/L (≈ 341 µM) | 1 mg/L (≈ 3.41 µM) | 400 µg/mL | 200 mg/L (≈ 682 µM) | 15 mg/L (≈ 51.1 µM) | 12 mg/L (≈ 40.9 µM) | > 200 mg/L | IC50 (Oryctolagus cuniculus [8]): 228 mg/L (≈ 777 µM); IC50 (Oryctolagus cuniculus [9]): 29 mg/L (≈ 98.9 µM); MIC [13]: 30 mg/L (≈ 102 µM); MIC (Poliovirus 1): > 400 mg/L; IC50 (Oryctolagus cuniculus [14]): 114 mg/L (≈ 389 µM) |
| CCC(C)OC(=O)C(O)Cn1cnc2c(N)ncnc21 (stereo not drawn) | > 400 mg/L | > 400 mg/L | > 400 mg/L | 1 mg/L (≈ 3.58 µM) | > 400 mg/L | 7 mg/L (≈ 25.1 µM) | > 400 mg/L | 30 mg/L (≈ 107 µM) | > 400 µg/mL | > 400 µg/mL | > 400 mg/L | 3 mg/L (≈ 10.7 µM) | 1 mg/L (≈ 3.58 µM) | 15 mg/L (≈ 53.7 µM) | 1 mg/L (≈ 3.58 µM) | > 400 µg/mL | 300 mg/L (≈ 1070 µM) | 150 mg/L (≈ 537 µM) | 40 mg/L (≈ 143 µM) | 200 mg/L (≈ 716 µM) | MIC [13]: 70 mg/L (≈ 251 µM); MIC (Poliovirus 1): > 400 mg/L |
